Source: ChEMBL document CHEMBL1155735, “Isolation and bioactivities of constitutents of the roots of Garcinia atroviridis” (J Nat Prod, 2001)
Values after ≈ are worked out from the molar mass of the structure shown. Active and inactive are the calls of the source. The calls are words filed in the database; no cut-off is given here.

Legend:
[1] = system: Staphylococcus aureus; test: Antibacterial activity against Staphylococcus aureus at 10 ug/disk by disk diffusion method; format: functional; conditions: read-out: DIZ
Method in brief: (§1)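 Disk diffusion, with test compound applied at 10 µg per disk. Streptomycin sulfate served as the reference antibacterial. Procedure followed an earlier report.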

[2] = system: Bacillus cereus; test: Antibacterial activity against Bacillus cereus at 10 ug/disk by disk diffusion method; format: functional; conditions: read-out: DIZ; method in brief: as §1
[3] = system: Escherichia coli; test: Antibacterial activity against Escherichia coli at 10 ug/disk by disk diffusion method; format: functional; method in brief: as §1
[4] = system: Aspergillus ochraceus; test: Antifungal activity against Aspergillus ochraceus at 10 ug/disk by disk diffusion method; format: functional, organism-based
[5] = system: Candida albicans; test: […] activity against Candida albicans at 10 ug/disk by disk diffusion method; format: functional, organism-based
[6] = system: HeLa; test: Cytotoxicity against human HeLa cells after 72 hrs by MTT assay; format: functional, cell-based
Method in brief: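 Human cervical carcinoma HeLa cells were exposed for 72 h and viability read by MTT. IC50 values were reported in µg/mL, with doxorubicin and colchicine run as reference standards. Method followed an earlier report.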

| Compound | zone of inhibition at 10 µg/disc [1] [mm] | zone of inhibition at 10 µg/disc [2] [mm] | diameter of the inhibition zone (DIZ) [3] | Activity [4] | Activity [5] | IC50 [6] [µg/mL] | zone of inhibition at 10 µg/disc ([3]; read-out: DIZ) [mm] |
| --- | --- | --- | --- | --- | --- | --- | --- |
| COC(=O)c1c(O)cc(O)cc1OC1=C(OC)C(=O)C(CC=C(C)C)=C(CC=C(C)C)C1=O [ATROVIRINONE] | 6.5 | 6.5 | inactive | inactive | inactive | 15 (≈ 32.9 µM) |  |
| COc1cc2c(c(OC)c1OC)-c1ccc(OC)c(=O)cc1[C@@H](NC(C)=O)CC2 [COLCHICINE] |  |  |  |  |  | 21 (≈ 52.6 µM) |  |
| COc1cccc2c1C(=O)c1c(O)c3c(c(O)c1C2=O)C[C@@](O)(C(=O)CO)C[C@@H]3O[C@H]1C[C@H](N)[C@H](O)[C@H](C)O1 [DOXORUBICIN] |  |  |  |  |  | 11 (≈ 20.2 µM) |  |
| CN[C@@H]1[C@H](O[C@H]2[C@H](O[C@H]3[C@H](O)[C@@H](O)[C@H](N=C(N)N)[C@@H](O)[C@@H]3N=C(N)N)O[C@@H](C)[C@]2(O)C=O)O[C@@H](CO)[C@H](O)[C@H]1O [STREPTOMYCIN] | 13.5 | 21 |  |  |  |  | 12.5 |
| COc1c(O)c(CC=C(C)C)c(CC=C(C)C)c2c1Oc1cc(O)cc(O)c1C(=O)O2 [ATROVIRISIDONE] | 8 | 7.5 | inactive | inactive | inactive | > 30 |  |
